According to ChEMBL document CHEMBL1134791, “2- and 3-substituted 1,4-naphthoquinone derivatives as subversive substrates of trypanothione reductase and lipoamide dehydrogenase from Trypanosoma cruzi: synthesis and correlation between redox cycling activities and in vitro cytotoxicity” (J Med Chem, 2001):
The source made the active and inactive calls. No cut-off for these calls is given here.

Legend:
Leishmania donovani = assay: In vitro antiparasitic activity against Leishmania donovani was tested by sigmoidal regression analysis; format: functional
In short: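 Mouse peritoneal macrophages (female CD1, starch-elicited, harvested 24 h) infected with L. donovani amastigotes (strain MHOM/ET/67/L82, hamster spleen) or T. cruzi Y-strain trypomastigotes (5:1, from MDCK overlay). Infected cells exposed to a 3-fold dilution series in quadruplicate for 5 days (L. donovani) or 3 days (T. cruzi). Giemsa-stained slides scored for % macrophages cleared of amastigotes versus untreated cultures. ED50 by sigmoidal regression.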

[1] = biological target: Trypanothione reductase (Trypanosoma cruzi) (UniProt P28593); assay: The second order rate constant of the TcTR (Trypanosoma cruzi trypanothione reductase) catalyzed […].
Chain of Trypanothione reductase (Trypanosoma cruzi) (P28593 whole entry, looked up): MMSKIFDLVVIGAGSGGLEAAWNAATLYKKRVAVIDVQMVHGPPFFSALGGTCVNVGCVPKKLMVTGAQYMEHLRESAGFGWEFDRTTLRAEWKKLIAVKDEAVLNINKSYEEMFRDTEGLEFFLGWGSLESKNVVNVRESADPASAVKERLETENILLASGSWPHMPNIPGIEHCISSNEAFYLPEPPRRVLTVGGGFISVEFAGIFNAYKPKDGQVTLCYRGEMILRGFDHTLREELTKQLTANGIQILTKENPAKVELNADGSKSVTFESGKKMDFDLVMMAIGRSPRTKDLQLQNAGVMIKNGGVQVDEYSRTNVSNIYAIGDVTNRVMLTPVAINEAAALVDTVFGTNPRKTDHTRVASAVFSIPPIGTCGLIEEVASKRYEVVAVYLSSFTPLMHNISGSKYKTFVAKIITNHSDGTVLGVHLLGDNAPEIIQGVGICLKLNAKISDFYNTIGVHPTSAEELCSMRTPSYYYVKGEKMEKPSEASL
In short: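 Recombinant TcTR (0.6 U) in 20 mM Hepes, 1 mM EDTA, 0.15 M KCl, pH 7.25 at 22 °C, with 200 µM NADPH and naphthoquinone at five concentrations (0–100 µM) in 1% DMSO. NADPH oxidation at 340 nm; intrinsic oxidase rate not subtracted. Km and Vmax from nonlinear Michaelis–Menten fit; kcat and kcat/Km calculated.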

Trypanosoma cruzi [2] = system: Trypanosoma cruzi
[3] = biological target: T1, Dihydrolipoyl dehydrogenase, mitochondrial (Sus scrofa) (UniProt P09623); assay: Ratio of cytochrome c reduction and NADH oxidation by pig heart LipDH (pig heart lipoamide dehydrogenase) at 50 uM concentration, cytochrome c assay
T1 sequence (whole entry): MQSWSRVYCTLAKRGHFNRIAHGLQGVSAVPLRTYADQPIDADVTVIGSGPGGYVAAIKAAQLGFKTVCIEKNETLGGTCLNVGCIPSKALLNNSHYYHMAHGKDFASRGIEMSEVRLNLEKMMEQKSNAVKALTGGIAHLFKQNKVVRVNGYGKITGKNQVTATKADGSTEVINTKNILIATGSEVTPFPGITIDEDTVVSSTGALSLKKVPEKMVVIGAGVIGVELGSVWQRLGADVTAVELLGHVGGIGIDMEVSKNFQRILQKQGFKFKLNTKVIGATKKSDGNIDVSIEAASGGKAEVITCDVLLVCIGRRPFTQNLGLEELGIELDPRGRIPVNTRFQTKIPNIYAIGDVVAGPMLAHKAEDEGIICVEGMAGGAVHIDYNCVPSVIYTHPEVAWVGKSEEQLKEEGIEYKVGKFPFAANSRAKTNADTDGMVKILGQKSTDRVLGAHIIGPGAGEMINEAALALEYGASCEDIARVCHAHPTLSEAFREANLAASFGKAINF
In short: (§1)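 T. cruzi or pig heart LipDH in 50 mM potassium phosphate pH 7.0 with 100 µM NADH, 50 µM cytochrome c and 50 µM naphthoquinone at 31 °C. Cytochrome c reduction read at 550 nm; NADH oxidation measured at 340 nm in the same conditions without cytochrome c. One-electron reduction % = cytochrome c rate ÷ (2 × NADH rate). At least duplicate.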

Trypanosoma cruzi [4] = assay: Ratio of cytochrome c reduction and NADH oxidation by TcLipDH (Trypanosoma cruzi lipoamide dehydrogenase) at 50 uM concentration, in cytochrome c assay; in short: as §1
[5] = biological target: T1, Dihydrolipoyl dehydrogenase, mitochondrial (Sus scrofa); assay: Second order rate constant of the pig heart LipDH (lipoamide dehydrogenase) catalyzed NADH oxidation.
In short: (§2)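 Recombinant T. cruzi LipDH (E. coli, purified) or pig heart LipDH, 0.1–2.5 µg/mL. Buffer was 50 mM potassium phosphate, 1 mM EDTA, pH 7.0, with 100 µM NADH and naphthoquinone at 10 µM–1.2 mM; all assays carried equal DMSO. Run at 31 °C, started with enzyme, NADH decrease followed at 340 nm. Km and Vmax from Lineweaver–Burk plots. At least duplicate.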

[6] = system: Dihydrolipoyl dehydrogenase (Trypanosoma cruzi); assay: The second order rate constant of the TcLipDH (Trypanosoma cruzi lipoamide dehydrogenase) catalyzed NADH oxidation.
[7] = biological target: T1, Dihydrolipoyl dehydrogenase, mitochondrial (Sus scrofa); assay: Ratio of cytochrome c reduction and NADH oxidation by pig heart LipDH (lipoamide dehydrogenase) at 50 uM concentration, in cytochrome c assay; in short: as §1
Trypanosoma brucei [8] = assay: In vitro antiparasitic activity against Trypanosoma brucei was tested by sigmoidal regression analysis at 30 uM; IA is inactive; format: functional, organism-based
In short: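 T. b. brucei S427 bloodstream trypomastigotes at 2 × 10⁵/mL in HMI-18 medium, in triplicate, with a 3-fold dilution series starting at 30 µM. Incubated 3 days at 37 °C in 5% CO₂. Pentamidine served as positive control. Viability read by tetrazolium colorimetric assay on day 3. ED50 by sigmoidal regression.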

Trypanosoma cruzi [9] = assay: The Michaelis-Menten constant for NADH oxidation by TcLipDH (Trypanosoma cruzi lipoamide dehydrogenase)
[10] = biological target: T1, Dihydrolipoyl dehydrogenase, mitochondrial (Sus scrofa); assay: The second order rate constant of the pig heart LipDH (lipoamide dehydrogenase) catalyzed NADH oxidation.; in short: as §2
Trypanosoma cruzi [11] = assay: The second oder rate constant of the TcLipDH (Trypanosoma cruzi lipoamide dehydrogenase) catalyzed NADH oxidation.; in short: as §2
Trypanosoma cruzi [12] = assay: Vmax is the maximum velocity of the TcLipDH (Trypanosoma cruzi lipoamide dehydrogenase) catalyzed NADH oxidation
In short: (§3)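 Recombinant TcLipDH expressed in E. coli, 0.1–2.5 µg/mL. 50 mM potassium phosphate, 1 mM EDTA, pH 7.0, 31 °C, with 100 µM NADH and naphthoquinone varied from 10 µM to 1.2 mM. DMSO was constant in all assays. NADH decrease followed at 340 nm. Km, Vmax and kcat came from Lineweaver-Burk plots, with kcat/Km derived. At least duplicate.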

[13] = biological target: Trypanothione reductase (Trypanosoma cruzi) (UniProt P28593); assay: Rate of NADPH oxidation by TcTR in presence of 100 uM NQ was determined in comparison to intrinsic oxidase activity
In short: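 Quinone reductase activity of recombinant TcTR measured as NADPH oxidation at 340 nm. Buffer was 20 mM Hepes, 1 mM EDTA, 0.15 M KCl, pH 7.25, with 250 µM NADPH at 25 °C. Rate with naphthoquinone (100 µM for line 8, 25 µM for line 9) divided by intrinsic oxidase rate of enzyme plus NADPH alone. Mean of at least two measurements.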

Trypanosoma cruzi [14] = assay: The second order rate constant of the TcLipDH (Trypanosoma cruzi lipoamide dehydrogenase) catalyzed NADH oxidation.; in short: as §3
Trypanosoma brucei [15] = assay: In vitro antiparasitic activity against Trypanosoma brucei was tested by sigmoidal regression analysis

SMILES | ED50 (Leishmania donovani) | Reduction (Trypanosoma cruzi [4]) | k cat/Km [6] | Reduction [7] | Km (Trypanosoma cruzi [9]) | k cat/Km [10] | also measured
CC1=C(CCC(=O)NCCCN2CCN(CCCNC(=O)CCC3=C(C)C(=O)c4ccccc4C3=O)CC2)C(=O)c2ccccc2C1=O | > 46 µM | – | – | – | – | – | k cat/Km [1]: 4.4 10e4 M-1 s-1; x fold (Trypanosoma cruzi [2]): 1000 µM
CC1=C(CCC(=O)O)C(=O)c2ccccc2C1=O | > 30 µM | 3% | 6.6 10e4 M-1 s-1 | – | – | – | Reduction [3]: 0.5%; k cat/Km [5]: 3.2 10e4 M-1 s-1
CC1=CC(=O)c2ccccc2C1=O | – | 12.7% | – | 8.1% | 170 µM | – | IA (Trypanosoma brucei [8]): inactive; k cat/Km [1]: 1 10e4 M-1 s-1; k cat/Km [5]: 13 10e4 M-1 s-1
CC1=C(CCCNC(=O)OC(C)(C)C)C(=O)c2c(O)cccc2C1=O | 10 µM | – | – | – | 30 µM | 3.5 10e4 M-1 s-1 | k cat/Km (Trypanosoma cruzi [11]): 23 10e4 M-1 s-1; Vmax (Trypanosoma cruzi [12]): 8.24 µM/min/mg
CC1=C(CCC(=O)O)C(=O)c2c(O)cccc2C1=O | 72 µM | 6.6% | 10.2 10e4 M-1 s-1 | 1.6% | – | 2.4 10e4 M-1 s-1 | –
CC1=C(CCC(=O)NCCCN2CCN(C)CC2)C(=O)c2ccccc2C1=O | > 30 µM | 1.6% | 3 10e4 M-1 s-1 | 0.8% | – | 2.6 10e4 M-1 s-1 | x fold [13]: 7
CC1=C(CCCNC(=O)OC(C)(C)C)C(=O)c2ccccc2C1=O | 29.4 µM | – | 8.4 10e4 M-1 s-1 | – | – | 3.4 10e4 M-1 s-1 | –
CC1=CC(=O)c2c(O)cccc2C1=O | – | 26.1% | – | 15.4% | 40 µM | 29 10e4 M-1 s-1 | k cat/Km (Trypanosoma cruzi [14]): 48 10e4 M-1 s-1; Vmax (Trypanosoma cruzi [12]): 22.9 µM/min/mg
CC1=C(NCCCN2CCN(CCCN)CC2)C(=O)c2ccccc2C1=O | – | – | – | – | – | – | ED50 (Trypanosoma brucei [15]): > 12.5 µM
